Experimental data taken from ChEMBL document CHEMBL2311265, “5'-Phosphate and 5'-phosphonate ester derivatives of (N)-methanocarba adenosine with in vivo cardioprotective activity” (J Med Chem, 2013).
≈ marks a conversion by molar mass, not a printed value. Calls of active or inactive are those of the source. The rule behind the calls is not given here.

Legend:
Mus musculus [1] = assay: Cardioprotective activity in BL6 mouse LAD ligation ischemic heart failure model assessed as change in infarct size at 10 uM, sc administered as infusion at 24 hrs post-LAD ligation for 1 month relative to control; format: functional, organism-based
Summary of the method: (§1)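 Permanent LAD ligation in 12-week-old WT BL6 mice under intraperitoneal ketamine (100 mg/kg) and xylazine (10 mg/kg). Starting within 24 h, agents in PBS pH 7.4 at 10 µM were infused by mini-osmotic pump at 6 µL per d for 28 d. Controls were vehicle-infused WT mice and cardiac P2X4R-overexpressing transgenic mice. Infarct size was taken after heart-function measurement, from formalin-fixed, paraffin 4-µm Masson's trichrome sections, as infarct length over endocardial plus epicardial circumference. One-way ANOVA with Newman-Keuls test.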

Mus musculus [2] = assay: Cardioprotective activity in BL6 mouse LAD ligation ischemic heart failure model assessed as fractional shortening at 10 uM, sc administered as infusion at 24 hrs post LAD ligation for 28 days by echocardiography (reference value: 17.33 +/- 1.36%); format: functional
Mus musculus [3] = assay: Ex-vivo cardioprotective activity in BL6 mouse LAD ligation ischemic heart failure model assessed as change in infarct size at 10 uM, sc administered as infusion at 24 hrs post LAD ligation for 28 days relative to control; format: functional, organism-based; summary of the method: as §1
Mus musculus [4] = assay: Ex-vivo cardioprotective activity in BL6 mouse LAD ligation ischemic heart failure model assessed as left ventricular rate of pressure change in isolated heart at 10 uM, sc administered as infusion at 24 hrs post LAD ligation for 28 days (reference value: 6156 +/- 356 mmHg/s); format: functional
Summary of the method: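 LAD-ligated BL6 mice were infused via mini-osmotic pump with 10 µM in PBS pH 7.4 at 6 µL per day for 28 days. Isolated working hearts then ejected buffered perfusate against a constant 56 mmHg hydrostatic afterload, and LV +dP/dt was recorded. Mean ± SEM against vehicle-infused controls; one-way ANOVA with Newman-Keuls.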

Mus musculus [5] = organism: Mus musculus; assay: Agonist activity at P2XR receptor in wild type BL6 mouse cardiac ventricular myocytes assessed as increase in contraction shortening
Summary of the method: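 Adult wild-type murine cardiac ventricular myocytes; contraction shortening recorded at basal control, during drug exposure and after washout. Data are mean ± standard error (13 or 8 myocytes per agent).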

Mus musculus [6] = assay: Cardioprotective activity in mouse overexpressing clasequestrin assessed as increase in fractional shortening at 10 uM, sc administered as infusion for 2 weeks relative to control; format: functional, organism-based
Mus musculus [7] = assay: Cardioprotective activity in mouse overexpressing clasequestrin assessed as prevention of LV wall thinning at 10 uM, sc administered as infusion for 2 weeks; format: functional, organism-based
Summary of the method: (§2)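 CSQ-overexpressing mice with heart failure, 2-week infusion (n=5). Outcome is LV septal and posterior wall thickness versus normal-saline-infused CSQ mice. Values are mean ± standard error.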

[8] = Aqueous solubility of the compound after 1 hr; format: physicochemical; conditions: buffer
Summary of the method: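 Excess solid stirred in water, supernatant removed and lyophilized; solubility calculated from the mass of solid recovered.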

Mus musculus [9] = assay: Cardioprotective activity in mouse overexpressing clasequestrin assessed as LV septal wall thickness at 10 uM, sc administered as infusion for 2 weeks (reference value: 0.45 +/- 0.007 mm); format: functional
Mus musculus [10] = assay: Cardioprotective activity in mouse overexpressing clasequestrin assessed as LV posterior wall thickness at 10 uM, sc administered as infusion for 2 weeks (reference value: 0.45 +/- 0.007 mm); format: functional
Mus musculus [11] = assay: Cardioprotective activity in mouse overexpressing clasequestrin assessed as increase in fractional shortening at 3.3 uM, sc administered as infusion for 2 weeks relative to control; format: functional, organism-based
Mus musculus [12] = assay: Cardioprotective activity in mouse overexpressing clasequestrin assessed as increase in LV posterior wall thickness during systole at 10 uM, sc administered as infusion for 2 weeks relative to control; format: functional, organism-based; summary of the method: as §2
Plasma = assay: Metabolic stability of the compound in rat plasma at 1.09 mM by HPLC analysis; format: ADME, cell-free; conditions: 1090 µM
Summary of the method: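 Incubation with rat plasma at 37°C for 24 h, and checked for hydrolysis.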

[13] = Chemical stability of the compound in aqueous medium at pH 1 at 50 degC after 24 hrs by HPLC analysis; format: physicochemical; conditions: buffer, pH 1, 24 h
Summary of the method: (§3)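 Incubation for 24 h in aqueous medium at pH 1 or pH 11, 50°C, and checked for hydrolysis.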

Liver = assay: Metabolic stability of the compound in mouse liver microsomes by HPLC analysis; format: ADME, Microsome
Summary of the method: (§4)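 Incubation with mouse or rat liver microsomes at 37°C for 24 h, and checked for hydrolysis.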

Mus musculus [14] = assay: Cardioprotective activity in mouse overexpressing clasequestrin assessed as increase in LV septal wall thickness during systole at 10 uM, sc administered as infusion for 2 weeks relative to control; format: functional, organism-based; summary of the method: as §2
Liver microsomes = assay: Metabolic stability of the compound in rat liver microsomes by HPLC analysis; format: ADME, Microsome; summary of the method: as §4
[15] = Chemical stability of the compound in aqueous medium at pH 11 at 50 degC after 24 hrs by HPLC analysis; format: physicochemical; conditions: buffer, pH 11, 24 h; summary of the method: as §3
Mus musculus [16] = assay: Cardioprotective activity in mouse overexpressing clasequestrin assessed as increase in LV posterior wall thickness during diastole at 10 uM, sc administered as infusion for 2 weeks relative to control; format: functional, organism-based; summary of the method: as §2

Row | SMILES | Activity (Mus musculus [1]) | Activity (Mus musculus [2]) [%] | Activity (Mus musculus [3]) | Activity (Mus musculus [4]) [mmHg/s] | further results
1 | CCOP(=S)(OCC)SC[C@@]12C[C@@H]1[C@@H](n1cnc3c(N)nc(Cl)nc31)[C@H](O)[C@@H]2O | inactive | 24.76 |  |  | 
2 | [2H]C([2H])(OP(=O)(OCC)OCC)[C@@]12C[C@@H]1[C@@H](n1cnc3c(N)nc(Cl)nc31)[C@H](O)[C@@H]2O |  | 21.48 |  |  | 
3 | CCOP(=S)(OCC)OC[C@@]12C[C@@H]1[C@@H](n1cnc3c(N)nc(Cl)nc31)[C@H](O)[C@@H]2O | inactive |  |  |  | 
4 | CC(C)(C)OP(=O)(OC[C@@]12C[C@@H]1[C@@H](n1cnc3c(N)nc(Cl)nc31)[C@H](O)[C@@H]2O)OC(C)(C)C | inactive | 24.07 | inactive | 6681 | 
5 | Nc1nc(Cl)nc2c1ncn2[C@@H]1C2CC2(COP(=O)(O)O)[C@@H](O)[C@H]1O (single isomer, unassigned) | inactive | 22.14 | inactive | 6508 | Activity (Mus musculus [5]): Active
6 | Nc1nc(I)nc2c1ncn2[C@H]1[C@H](O)[C@H](O)[C@]2(CP(=O)(O)O)C[C@H]12 | inactive |  | inactive | 6581 | Activity (Mus musculus [6]): inactive; Activity (Mus musculus [7]): inactive
7 | CC(C)OP(=O)(OC[C@@]12C[C@@H]1[C@@H](n1cnc3c(N)nc(Cl)nc31)[C@H](O)[C@@H]2O)OC(C)C | inactive | 25.77 |  |  | 
8 | [2H]C([2H])(OP(=O)(O)O)[C@@]12C[C@@H]1[C@@H](n1cnc3c(N)nc(Cl)nc31)[C@H](O)[C@@H]2O |  | 23.06 |  |  | 
9 | CCOP(=O)(OCC)SC[C@@]12C[C@@H]1[C@@H](n1cnc3c(N)nc(Cl)nc31)[C@H](O)[C@@H]2O | inactive | 24.31 |  |  | 
10 | CCOP(=O)(C[C@@]12C[C@@H]1[C@@H](n1cnc3c(N)nc(Cl)nc31)[C@H](O)[C@@H]2O)OCC | inactive |  | inactive | 5946 | solubility [8]: 60 mM (≈ 25.9 mg/mL)
11 | Nc1nc(Cl)nc2c1ncn2[C@H]1[C@H](O)[C@H](O)[C@]2(CSP(=O)(O)O)C[C@H]12 | inactive |  | inactive | 6553 | Activity (Mus musculus [9]): 0.492 mm; Activity (Mus musculus [10]): 0.493 mm
12 | Nc1nc(Cl)nc2c1ncn2[C@H]1[C@H](O)[C@H](O)[C@]2(COP(=O)(O)O)C[C@H]12 |  |  |  |  | Activity (Mus musculus [1]; tested as the 2H-labelled form): inactive
13 | CCOP(=O)(C[C@@]12C[C@@H]1[C@@H](n1cnc3c(N)nc(I)nc31)[C@H](O)[C@@H]2O)OCC | inactive | 23.05 |  |  | 
14 | Nc1nc(Cl)nc2c1ncn2[C@H]1[C@H](O)[C@H](O)[C@]2(CCP(=O)(O)O)C[C@H]12 |  |  |  |  | Activity (Mus musculus [5]): Active; Activity (Mus musculus [6]): Active; Activity (Mus musculus [11]): Active
15 | CC(C)OP(=O)(CC[C@@]12C[C@@H]1[C@@H](n1cnc3c(N)nc(Cl)nc31)[C@H](O)[C@@H]2O)OC(C)C |  |  |  |  | Activity (Mus musculus [12]): Active; Stability (Plasma): Stable; Stability [13]: Stable; Stability (Liver): Stable; Activity (Mus musculus [14]): Active; solubility [8]: 7.25 mM (≈ 3.44 mg/mL); Stability (Liver microsomes): Stable; Stability [15]: Stable; Activity (Mus musculus [16]): Active
16 | CCOP(=O)(OCC)OC[C@@]12C[C@@H]1[C@@H](n1cnc3c(N)nc(Cl)nc31)[C@H](O)[C@@H]2O | inactive | 24.71 | inactive | 6711 | Activity (Mus musculus [1]; tested as the 2H-labelled form): inactive
